{
  "source": "ChEMBL document CHEMBL5236609",
  "about": "“Optimization of 1,2,4-Triazole-3-thiones toward Broad-Spectrum Metallo-β-lactamase Inhibitors Showing Potent Synergistic Activity on VIM- and NDM-1-Producing Clinical Isolates” (J Med Chem, 2022)",
  "note": "pKi: −log10 of the molar value. Active and inactive are the calls of the source. The calls are words filed in the database; no cut-off is given here.",
  "data": [
    {"system": "not listed separately", "test": "Metabolic stability in CD-1 mouse microsomes assessed as compound remaining after 40 mins LC-MS/MS analysis", "assay_type": "ADME, Microsome", "conditions": "read-out: Activity", "outline": "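Mouse liver microsomes, mixed gender, at 37 °C for 40 min; propranolol control. Reports t1/2, intrinsic clearance and % intact compound remaining at 40 min.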", "units": {"remaining at 40 min": "%"}, "values": [
      {"compound": "CC(C)NCC(O)COc1cccc2ccccc12", "note": "(stereo not drawn) [PROPRANOLOL]", "remaining at 40 min": 31}
    ]},
    {"system": "Bacteria", "test": "Inhibition of bacterial NDM-1 (unknown origin) expressed in Escherichia coli EXPRESS BL21(DE3) assessed as inhibition constant by measuring rate of substrate hydrolysis at 100 uM by UV-visible spectrophotometry relative to control", "conditions": "not given", "outline": "(§1)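 Reporter-substrate assay with purified MBL (1–70 nM final) in 50 mM HEPES pH 7.5 at 30 °C. […] Inhibitor 0.5–1000 μM final. Ki derived from the v0/vi vs [I] slope assuming competitive inhibition, or from a Dixon plot. Ki given when inhibition >70%, otherwise % inhibition at 100 μM. Triplicate.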", "units": {"inhibition": "%"}, "values": [
      {"compound": "O=C(O)[C@H](CCCn1c(-c2ccccc2)n[nH]c1=S)N(Cc1cccnc1)Cc1cccnc1", "inhibition": 67},
      {"compound": "O=C(O)[C@H](CCCn1c(-c2ccccc2)n[nH]c1=S)N(Cc1ccccc1)Cc1ccccc1", "inhibition": 32}
    ]},
    {"system": "not listed separately", "test": "Cytotoxicity against human HeLa cells assessed as LDH release incubated for 24 hrs by membrane integrity assay", "assay_type": "toxicity, cell-based", "conditions": "not given", "outline": "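HeLa cells (20,000/well) exposed to compound up to 250 μM for 24 h at 37 °C, 5% CO2 in DMEM with 10% FBS, 4.5 mg/mL glucose and 2 mM L-glutamine. LDH release expressed as % of Triton X-100 maximum lysis; IC50 is the concentration giving 50% cytotoxicity.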", "units": {"CC50 at 24 h": "µM"}, "values": [
      {"compound": "Cc1[nH]cnc1CN(Cc1nc[nH]c1C)[C@@H](CCCn1c(-c2ccccc2)n[nH]c1=S)C(=O)O", "CC50 at 24 h": 141}
    ]},
    {"system": "Bacteria", "test": "Inhibition of bacterial VIM-4 (unknown origin) expressed in Escherichia coli EXPRESS BL21(DE3) assessed as inhibition constant by measuring rate of substrate hydrolysis at 100 uM by UV-visible spectrophotometry relative to control", "conditions": "not given", "outline": "as §1", "units": {"inhibition": "%"}, "values": [
      {"compound": "O=C(O)[C@H](CCCn1c(-c2ccccc2)n[nH]c1=S)N(Cc1ccccc1)Cc1ccccc1", "inhibition": 64}
    ]},
    {"system": "Bacteria", "test": "Competitive inhibition of bacterial VIM-2 (unknown origin) assessed as Zn(II) content by at 48 uM by overnight equilibrium dialysis", "conditions": "not given", "outline": "(§2)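 VIM-2 or NDM-1 (3 μM final) in 50 mM HEPES pH 7.5 mixed with compound at 0–48 μM. Incubated 1 h on ice, then dialysed overnight at 4 °C against 50 mM HEPES pH 7.5. Zn(II) content measured by atomic absorption at 213.86 nm against a zinc standard curve. Each point averages three samples.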", "values": [
      {"compound": "O=C(O)[C@H](CCCn1c(-c2ccccc2)n[nH]c1=S)N(Cc1cccnc1)Cc1cccnc1", "inhibition": "Active"}
    ]},
    {"system": "Bacteria", "test": "Inhibition of bacterial VIM-2 (unknown origin) expressed in Escherichia coli EXPRESS BL21(DE3) assessed as inhibition constant by measuring rate of substrate hydrolysis at 100 uM by UV-visible spectrophotometry relative to control", "conditions": "not given", "outline": "as §1", "units": {"inhibition": "%"}, "values": [
      {"compound": "O=C(O)[C@H](CCCn1c(-c2ccccc2)n[nH]c1=S)N(Cc1ccccc1)Cc1ccccc1", "inhibition": 63}
    ]},
    {"system": "Klebsiella pneumoniae", "test": "Antimicrobial activity against blaVIM-4-producing multidrug-resistant Klebsiella pneumoniae VA-416/02 clinical isolate assessed as meropenem MIC at 32 ug/ml by broth microdilution method (reference value: […] ug/ml)", "assay_type": "functional", "conditions": "dose 32 µg/ml", "outline": "(§3)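 Inoculum was 5×10^4 CFU/well. Each inhibitor was present at a fixed 32 μg/mL, and MICs were also taken without inhibitor.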", "units": {"MIC": "µg/mL"}, "values": [
      {"compound": "O=C(O)[C@H](CCCn1c(-c2ccccc2)n[nH]c1=S)N(Cc1cccnc1)Cc1cccnc1", "MIC": 1},
      {"compound": "Cc1[nH]cnc1CN(Cc1nc[nH]c1C)[C@@H](CCCn1c(-c2ccccc2)n[nH]c1=S)C(=O)O", "MIC": 0.03},
      {"compound": "O=C(O)[C@H](CCCn1c(-c2ccccc2)n[nH]c1=S)N(Cc1ccccc1)Cc1ccccc1", "MIC": 4}
    ]},
    {"system": "not listed separately", "test": "Inhibition of bacterial VIM-2 (unknown origin) expressed in Escherichia coli EXPRESS BL21(DE3) assessed as inhibition constant by measuring rate of substrate hydrolysis by UV-visible spectrophotometry", "set-up": "species or system Bacteria", "conditions": "not given", "outline": "as §1", "values": [
      {"compound": "O=C(O)[C@H](CCCn1c(-c2ccccc2)n[nH]c1=S)N(Cc1cccnc1)Cc1cccnc1", "pKi": 6.38},
      {"compound": "Cc1[nH]cnc1CN(Cc1nc[nH]c1C)[C@@H](CCCn1c(-c2ccccc2)n[nH]c1=S)C(=O)O", "pKi": 6.66}
    ]},
    {"system": "Bacteria", "test": "Inhibition of bacterial NDM-1 (unknown origin) assessed as ternary complex formation using 10 uM enzyme concentration at 50 uM by native MS analysis", "conditions": "not given", "outline": "(§4)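 Purified VIM-2 or NDM-1 was given 2 mM TCEP and 2 equiv ZnCl2, incubated 1 h, and dialysed overnight into 100 mM ammonium acetate pH 7.5. Enzyme at 10 μM was then incubated 5 min with 50 μM compound. Positive-mode nanoESI on an Orbitrap, scanning m/z 1000–4000. Species assigned from deconvoluted masses.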", "values": [
      {"compound": "O=C(O)[C@H](CCCn1c(-c2ccccc2)n[nH]c1=S)N(Cc1cccnc1)Cc1cccnc1", "inhibition": "Active"}
    ]},
    {"system": "not listed separately", "test": "Inhibition of bacterial NDM-1 (unknown origin) expressed in Escherichia coli EXPRESS BL21(DE3) assessed as inhibition constant by measuring rate of substrate hydrolysis by UV-visible spectrophotometry", "set-up": "species or system Bacteria", "conditions": "not given", "outline": "as §1", "values": [
      {"compound": "Cc1[nH]cnc1CN(Cc1nc[nH]c1C)[C@@H](CCCn1c(-c2ccccc2)n[nH]c1=S)C(=O)O", "pKi": 7.64}
    ]},
    {"system": "not listed separately", "test": "Inhibition of bacterial VIM-1 (unknown origin) expressed in Escherichia coli EXPRESS BL21(DE3) assessed as inhibition constant by measuring rate of substrate hydrolysis by UV-visible spectrophotometry", "set-up": "species or system Bacteria", "conditions": "not given", "outline": "as §1", "values": [
      {"compound": "O=C(O)[C@H](CCCn1c(-c2ccccc2)n[nH]c1=S)N(Cc1cccnc1)Cc1cccnc1", "pKi": 5.59},
      {"compound": "Cc1[nH]cnc1CN(Cc1nc[nH]c1C)[C@@H](CCCn1c(-c2ccccc2)n[nH]c1=S)C(=O)O", "pKi": 6.51}
    ]},
    {"system": "Escherichia coli", "test": "Antimicrobial activity against blaNDM-1-producing multidrug-resistant Escherichia coli SI-004 clinical isolate assessed as meropenem MIC at 32 ug/ml by broth microdilution method (reference value: 64 ug/ml)", "conditions": "not given", "units": {"MIC": "µg/mL"}, "values": [
      {"compound": "O=C(O)[C@H](CCCn1c(-c2ccccc2)n[nH]c1=S)N(Cc1cccnc1)Cc1cccnc1", "MIC": 64},
      {"compound": "Cc1[nH]cnc1CN(Cc1nc[nH]c1C)[C@@H](CCCn1c(-c2ccccc2)n[nH]c1=S)C(=O)O", "MIC": 2},
      {"compound": "O=C(O)[C@H](CCCn1c(-c2ccccc2)n[nH]c1=S)N(Cc1ccccc1)Cc1ccccc1", "MIC": 64}
    ]},
    {"system": "Bacteria", "test": "Competitive inhibition of bacterial NDM-1 (unknown origin) assessed as Zn(II) content at 48 uM by overnight equilibrium dialysis", "conditions": "not given", "outline": "as §2", "values": [
      {"compound": "O=C(O)[C@H](CCCn1c(-c2ccccc2)n[nH]c1=S)N(Cc1cccnc1)Cc1cccnc1", "inhibition": "Active"}
    ]},
    {"system": "Bacteria", "test": "Inhibition of bacterial VIM-1 (unknown origin) expressed in Escherichia coli EXPRESS BL21(DE3) assessed as inhibition constant by measuring rate of substrate hydrolysis at 100 uM by UV-visible spectrophotometry relative to control", "conditions": "not given", "outline": "as §1", "units": {"inhibition": "%"}, "values": [
      {"compound": "O=C(O)[C@H](CCCn1c(-c2ccccc2)n[nH]c1=S)N(Cc1ccccc1)Cc1ccccc1", "inhibition": 38}
    ]},
    {"system": "Klebsiella pneumoniae", "test": "Antimicrobial activity against blaVIM-1-producing multidrug-resistant Klebsiella pneumoniae K47-25 clinical isolate assessed as meropenem MIC at 32 ug/ml by broth microdilution method (reference value: […] ug/ml)", "assay_type": "functional", "conditions": "dose 32 µg/ml", "outline": "as §3", "units": {"MIC": "µg/mL"}, "values": [
      {"compound": "O=C(O)[C@H](CCCn1c(-c2ccccc2)n[nH]c1=S)N(Cc1cccnc1)Cc1cccnc1", "MIC": 4},
      {"compound": "Cc1[nH]cnc1CN(Cc1nc[nH]c1C)[C@@H](CCCn1c(-c2ccccc2)n[nH]c1=S)C(=O)O", "MIC": 0.03},
      {"compound": "O=C(O)[C@H](CCCn1c(-c2ccccc2)n[nH]c1=S)N(Cc1ccccc1)Cc1ccccc1", "MIC": 2}
    ]},
    {"system": "not listed separately", "test": "Inhibition of bacterial VIM-4 (unknown origin) expressed in Escherichia coli EXPRESS BL21(DE3) assessed as inhibition constant by measuring rate of substrate hydrolysis by UV-visible spectrophotometry", "set-up": "species or system Bacteria", "conditions": "not given", "outline": "as §1", "values": [
      {"compound": "O=C(O)[C@H](CCCn1c(-c2ccccc2)n[nH]c1=S)N(Cc1cccnc1)Cc1cccnc1", "pKi": 6.28},
      {"compound": "Cc1[nH]cnc1CN(Cc1nc[nH]c1C)[C@@H](CCCn1c(-c2ccccc2)n[nH]c1=S)C(=O)O", "pKi": 6.46}
    ]},
    {"system": "Pseudomonas aeruginosa", "test": "Antimicrobial activity against blaVIM-2-producing multidrug-resistant Pseudomonas aeruginosa VA-182/00 clinical isolate assessed as meropenem MIC at 32 ug/ml by broth microdilution method (reference value: 128 ug/ml)", "assay_type": "functional", "conditions": "dose 32 µg/ml", "outline": "as §3", "units": {"MIC": "µg/mL"}, "values": [
      {"compound": "O=C(O)[C@H](CCCn1c(-c2ccccc2)n[nH]c1=S)N(Cc1cccnc1)Cc1cccnc1", "MIC": 128},
      {"compound": "Cc1[nH]cnc1CN(Cc1nc[nH]c1C)[C@@H](CCCn1c(-c2ccccc2)n[nH]c1=S)C(=O)O", "MIC": 16},
      {"compound": "O=C(O)[C@H](CCCn1c(-c2ccccc2)n[nH]c1=S)N(Cc1ccccc1)Cc1ccccc1", "MIC": 128}
    ]},
    {"system": "Bacteria", "test": "Inhibition of bacterial VIM-2 (unknown origin) assessed as ternary complex formation using 10 uM enzyme concentration at 50 uM by native MS analysis", "conditions": "not given", "outline": "as §4", "values": [
      {"compound": "O=C(O)[C@H](CCCn1c(-c2ccccc2)n[nH]c1=S)N(Cc1cccnc1)Cc1cccnc1", "inhibition": "Active"}
    ]},
    {"system": "Bacteria", "test": "Inhibition of bacterial IMP-1 (unknown origin) expressed in Escherichia coli EXPRESS BL21(DE3) assessed as inhibition constant by measuring rate of substrate hydrolysis at 100 uM by UV-visible spectrophotometry relative to control", "conditions": "not given", "outline": "as §1", "units": {"inhibition": "%"}, "values": [
      {"compound": "O=C(O)[C@H](CCCn1c(-c2ccccc2)n[nH]c1=S)N(Cc1cccnc1)Cc1cccnc1", "inhibition": "< 30"},
      {"compound": "Cc1[nH]cnc1CN(Cc1nc[nH]c1C)[C@@H](CCCn1c(-c2ccccc2)n[nH]c1=S)C(=O)O", "inhibition": 57},
      {"compound": "O=C(O)[C@H](CCCn1c(-c2ccccc2)n[nH]c1=S)N(Cc1ccccc1)Cc1ccccc1", "inhibition": "< 30"}
    ]}
  ]
}
